RGS7-Gao reg: regulators of human RGS7-Galphao interaction; P09471; Multiplexed bead flow cytometry, RGS7-Galphao binding; actives lie on both sides; binding response (% of control), % at 10 µM; 220,000 tested, 0.35% active; AID 1439; in the data active means binding response below about 49% or above about 150%; inconclusive means no clear call, values can overlap the other calls; inactive means in between;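 further: fluorescent Galphao held in activated GDP-AlF4 state binding bead-coupled RGS7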
RGS8-Gao: modulates binding of RGS8 to human Galphao | 220,000 tested, 0.34% active | response (percent of control binding), % at 10 µM | AID 1423 | multiplexed bead flow cytometry; actives lie on both sides | P09471; in the data active means response below about 60% or above about 140%; inactive means in between;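 further: Galphao activated as the GDP aluminium fluoride complex binding bead-coupled RGS8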
RGS16-Gao HTS: modulates binding between human RGS16 and Galphao; O15492+P09471; bead-based flow cytometry RGS16-Galphao binding, fluorescence; actives lie on both sides; binding response (% of control), % at 10 µM; 220,000 tested, 0.38% active; AID 1441;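 further: Galphao activated by GDP with aluminum fluoride before binding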
RGS4-Gao reg: modulates binding of RGS4 to human Galphao | Multiplexed bead flow cytometry; actives lie on both sides | binding response (% of control), % at 10 µM | 220,000 tested, 0.33% active | AID 1415; in the data active means binding response below about 49% or above about 150%; inactive means in between;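 further: fluorescent Galphao activated with aluminum fluoride binding bead-coupled RGS4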
ABCB1 block: blocks JC-1 efflux by human ABCB1 transporter; P08183; inhibition, % at 6.6 µM; 190,000 tested, 0.067% active; AID 1326; CCRF-Adr cells, flow cytometry; in the data active means inhibition above about 40%;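 further: higher value means more JC-1 retained so stronger ABCB1 efflux block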
Target sequence (P08183 whole entry, looked up): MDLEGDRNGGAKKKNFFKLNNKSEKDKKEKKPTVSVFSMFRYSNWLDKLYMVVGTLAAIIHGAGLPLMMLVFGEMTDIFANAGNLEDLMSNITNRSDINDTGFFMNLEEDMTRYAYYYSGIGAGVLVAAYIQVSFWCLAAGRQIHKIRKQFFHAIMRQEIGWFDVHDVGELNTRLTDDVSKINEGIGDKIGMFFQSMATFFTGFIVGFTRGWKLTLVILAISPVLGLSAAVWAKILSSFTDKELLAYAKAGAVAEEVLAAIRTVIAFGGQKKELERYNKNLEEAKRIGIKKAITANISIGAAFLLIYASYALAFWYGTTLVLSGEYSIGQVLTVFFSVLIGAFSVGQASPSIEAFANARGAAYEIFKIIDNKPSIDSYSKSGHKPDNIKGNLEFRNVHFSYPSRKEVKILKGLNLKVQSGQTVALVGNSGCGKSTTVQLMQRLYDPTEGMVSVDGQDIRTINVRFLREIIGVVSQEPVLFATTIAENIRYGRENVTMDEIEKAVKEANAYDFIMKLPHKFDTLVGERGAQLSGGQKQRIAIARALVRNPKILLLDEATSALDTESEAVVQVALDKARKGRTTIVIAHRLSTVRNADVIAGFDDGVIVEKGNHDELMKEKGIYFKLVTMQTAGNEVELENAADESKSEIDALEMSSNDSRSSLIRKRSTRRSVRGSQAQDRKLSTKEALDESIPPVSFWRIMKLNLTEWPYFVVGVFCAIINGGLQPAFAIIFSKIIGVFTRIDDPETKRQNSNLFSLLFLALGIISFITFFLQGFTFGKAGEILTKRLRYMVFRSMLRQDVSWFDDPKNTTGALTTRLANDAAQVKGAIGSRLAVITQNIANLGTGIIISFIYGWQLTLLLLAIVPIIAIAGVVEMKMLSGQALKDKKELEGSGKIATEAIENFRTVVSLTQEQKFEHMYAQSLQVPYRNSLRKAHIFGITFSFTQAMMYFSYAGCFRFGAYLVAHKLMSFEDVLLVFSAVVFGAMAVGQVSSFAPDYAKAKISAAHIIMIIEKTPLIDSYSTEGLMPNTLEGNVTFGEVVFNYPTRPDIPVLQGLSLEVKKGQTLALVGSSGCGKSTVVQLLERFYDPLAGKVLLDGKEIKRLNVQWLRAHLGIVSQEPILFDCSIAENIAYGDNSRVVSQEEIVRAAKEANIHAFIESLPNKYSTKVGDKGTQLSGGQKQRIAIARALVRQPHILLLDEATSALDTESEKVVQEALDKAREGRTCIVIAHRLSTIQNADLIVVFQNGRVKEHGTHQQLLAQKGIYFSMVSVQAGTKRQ
ABCG2 inh: human ABCG2 inhibition, ABCB1 as counter-screen; IgMXP3 cells, JC-1 efflux, flow cytometry; inhibition, % at 6.6 µM; 190,000 tested, 0.1% active; AID 1325;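 active means inhibition above 80%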
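Test system: IgMXP3 (ABCG2) plus far-red-tagged CCRF-Adr (ABCB1) cells. Reagent: JC-1 dye as substrate. Timing: 10 min exposure at 25 °C with rotation, no wash. Measured by: flow cytometric JC-1 green MFI at 530 nm. Read-out: percent efflux inhibition, scaled nicardipine 100% to DMSO 0%. Control set: nicardipine and DMSO wells.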
RGS4-Gao HTS: RGS4-Galphao interaction regulator (human). RGS4–Galpha-o binding response, % at 10 µM. shares compounds with RGS16-Gao HTS. 1,600 tested, 99% active. multiplexed bead flow cytometry, RGS–Galpha-o binding;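 further: fluorescently labeled Galpha-o bound to GDP with aluminium fluoride binding biotinylated RGS beads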
Biotin-avidin: interferes with biotinylated probe binding to avidin beads. 1,700 tested, under 10 active. inhibition, % at 10 µM. shares compounds with RGS16-Gao HTS. AID 1783. streptavidin beads, fluorescein-biotin binding, flow cytometry;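 active means inhibition above 50%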;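 further: median green fluorescence of gated singlet beads compared with DMSO control wells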
RGS8-Gao single: confirmation of regulators of human RGS8-Galphao interaction. bead-based flow cytometry RGS8-Galphao binding, fluorescence; actives lie on both sides. 1,700 tested, 3% active. shares compounds with RGS16-Gao HTS. AID 1836. binding response (% of control), % at 10 µM; in the data active means binding response below about 72% or above about 130%; inactive means in between;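 further: Galphao activated as GDP AlF4 complex before binding bead RGS8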
RGS7-Gao confirm: RGS7-Galphao interaction regulation, single point confirmation | shares compounds with RGS16-Gao HTS | bead-based flow cytometry RGS7-Galphao binding; actives lie on both sides | response (percent of control binding), % at 10 µM | 1,700 tested, 7.8% active | AID 1837; in the data active means response below about 75% or above about 130%; inactive means in between;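 further: fluorescent Galphao activated with GDP and aluminum fluoride binding bead-coupled RGS7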
RGS16-Gao single: confirmation of regulators of human RGS16-Galphao interaction | shares compounds with RGS16-Gao HTS | bead-based flow cytometry, RGS16-Galphao binding; actives lie on both sides | response (% of control binding), % at 10 µM | 1,700 tested, 4% active; in the data active means response below about 74% or above about 130%; inactive means in between;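 further: Galphao activated as the GDP aluminium fluoride complex binding bead-coupled RGS16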
RGS4-Gao confirm: confirmation of regulators of human RGS4-Galphao interaction; shares compounds with RGS16-Gao HTS; RGS4-Galphao binding, multiplexed bead flow cytometry; actives lie on both sides; binding response (% of control), % at 10 µM; 1,700 tested, 4% active; in the data active means binding response below about 74% or above about 130%; inactive means in between
RGS19-Gao single: RGS19-Galphao interaction regulation, single point confirmation. 1,700 tested, 5% active. shares compounds with RGS16-Gao HTS. response (percent of control binding), % at 10 µM. bead-based flow cytometry RGS19-Galphao binding; actives lie on both sides. AID 1841; in the data active means response below about 50% or above about 160%; inactive means in between
Numbers stand for hits; n = inactive; u = inconclusive; x = not tested or not shown; [ ] = remark or other dose. Only some compounds are listed: those with a hit (about 0.83% of all), similar ones and a draw of the others. Unless noted, how the calls were made is not given here.

SMILES | RGS7-Gao reg | RGS8-Gao | RGS16-Gao HTS | RGS4-Gao reg | ABCB1 block | ABCG2 inh | RGS4-Gao HTS | Biotin-avidin | RGS8-Gao single | RGS7-Gao confirm | RGS16-Gao single | RGS4-Gao confirm | RGS19-Gao single
N#Cc1ccc(/C=N/N=C(N)N)cc1 | 179.4[activator] | n | 243.5[activator] | 219.7[activator] | n | n | x | n | n | n | n | n | n
CN(C)CCNc1oc(-c2cccc(Cl)c2)nc1C#N | 12.5 | 31.4 | 5.0 | 0.2 | n | n | x | n | n | n | n | n | n
Cn1c(SCCOc2ccc(Cl)cc2)nnc1-c1ccncc1 | n | n | n | n | n | n | x | x | x | x | x | x | x
Cc1ccc(SCCNC(=O)/C=C/c2ccc([N+](=O)[O-])cc2)cc1 | n | n | 280[activator] | n | x | x | 113 | n | n | n | n | n | n
CC1=NCCN1CCNC(=O)Nc1cc(C)cc(C)c1 | u | n | n | 47 | x | x | x | n | n | n | n | n | n
CCN(CC)c1ccc(N=Cc2ccc([N+](=O)[O-])o2)cc1 | n | n | 19.9 | n | n | n | 69.2 | n | n | n | n | n | n
COc1cc([N+](=O)[O-])ccc1NC(=O)CN1CCN(C(=O)c2ccco2)CC1 | n | n | n | n | n | n | x | x | x | x | x | x | x
COc1cc(C(=S)N2CCOCC2)cc(OC)c1O | u | n | n | n | x | x | x | x | x | x | x | x | x
O=C(O)CSc1ncnc2sc(-c3ccccc3)cc12 | n | n | n | n | n | n | x | x | x | x | x | x | x
O=C(/C=C/c1ccccc1)NNC(=O)C1CC1 | x | x | x | x | n | n | x | n | n | n | n | n | n
COC(=O)CCCNC(=O)c1ccccn1 | 231.1[activator] | n | n | n | n | n | 119.7 | n | n | n | n | n | n
CCC(=O)NC(c1ccc(C)cc1)c1cc([N+](=O)[O-])c2cccnc2c1O (stereo not given) | n | 58 | n | n | n | n | 68 | n | n | n | n | n | 42
CN(C)c1nc(N)c([N+](=O)[O-])c(NCC2CCCO2)n1 (stereo not given) | u | n | n | n | x | x | x | x | x | x | x | x | x
CCN(CC)C(=O)Oc1ccc(Cl)c2cccnc12 | u | n | n | n | n | n | x | x | x | x | x | x | x
O=S1(=O)CCC(N=Cc2cc(Br)ccc2O)C1 (stereo not given) | 151[activator] | n | n | n | n | n | 112 | n | n | n | n | n | n
CCCCCNCc1ccc(OCc2ccc(Cl)nc2)c(OC)c1 | n | n | 265.6[activator] | n | n | n | 116.1 | n | n | n | n | n | n
CCCCOc1ccc(C2=NNC(=O)CC2)cc1 | n | n | n | n | n | n | x | x | x | x | x | x | x
O=c1ccc2cc(S(=O)(=O)N3CCN(c4cc(Cl)ccc4Cl)CC3)ccc2o1 | x | x | x | x | n | n | x | n | n | n | n | n | n
Cc1cccc(NN=C2c3ccccc3-c3ccccc32)c1 | n | n | n | n | n | n | x | x | x | x | x | x | x
COc1ccc(-c2nc(C)sc2C)cc1 | n | 142[activator] | n | n | n | n | 115 | n | n | n | n | n | n
COc1cccc(CNc2ncn[nH]2)c1OCc1ccc(F)cc1 | n | n | n | n | n | n | x | x | x | x | x | x | x
CCOc1cc(-c2nnc(-c3ccco3)o2)cc(OCC)c1OCC | 156.1[activator] | n | n | n | n | n | 119.4 | n | n | n | n | n | n
CCC/C(O)=C1\C(=O)CC(c2ccccc2)CC1=NCCc1c(C)[nH]c2ccc(C)cc12 (stereo not given) | n | 52 | 14 | n | n | n | 52 | x | x | x | x | x | x
COC(=O)c1ccc(C23CC4(C2)[C@H](CN(Cc2ccc(C(F)(F)F)cc2)[C@@H]4c2ccccc2)C3c2ccc(Cl)nc2)cc1 (stereo not given in full) | u | n | n | n | x | x | x | x | x | x | x | x | x
CCOC(=O)c1[nH]ncc1CN1CCCC(C(=O)c2ccc(C(C)(C)C)cc2)C1 (stereo not given) | n | 140.1[activator] | n | n | n | n | 113.9 | n | n | n | n | n | n
SMILES | RGS7-Gao reg | RGS8-Gao | RGS16-Gao HTS | RGS4-Gao reg | ABCB1 block | ABCG2 inh | RGS4-Gao HTS | Biotin-avidin | RGS8-Gao single | RGS7-Gao confirm | RGS16-Gao single | RGS4-Gao confirm | RGS19-Gao single
COc1ccc(CNC(=O)C2CCC(CNc3c(N4CCCCC4)c(=O)c3=O)CC2)cc1 (stereo not given) | u | 24.4 | 14.2 | 20.3 | x | x | x | n | n | n | n | n | n
COc1ccc(C(=O)NC(=S)Nc2ccc3oc(=O)ccc3c2)cc1OC | n | n | 243.5[activator] | n | n | n | 121.5 | n | n | n | n | n | n
COc1cc(OC)c(OC)cc1CN1CCN(Cc2cccn2C)CC1 | n | n | n | n | n | n | x | x | x | x | x | x | x
Nc1nc(-c2ccc(Cl)cc2)cc(C(F)(F)F)n1 | n | 142.1[activator] | n | n | n | n | 126.2 | n | n | 150.7[activator] | n | 126.3[activator] | n
COc1ccc(CSc2nnc(C)n2N)cc1Br | n | n | n | n | n | n | x | x | x | x | x | x | x
Cc1ccc(OCCCC(=O)NC(C)c2ccccc2)cc1 (stereo not given) | n | n | n | n | n | n | x | x | x | x | x | x | x
O=C(NCCCCNC(=O)C1CCCC1)C1CCCC1 | n | n | n | n | n | n | x | x | x | x | x | x | x
NCCc1c(-c2ccccc2)n(-c2ccccc2)c2ccccc12 | u | n | n | n | n | n | x | x | x | x | x | x | x
Cc1oc(C)c2c(=O)ccc3c(c12)OC(N)=C(C#N)C3c1ccccc1 (stereo not given) | n | n | n | n | n | n | x | x | x | x | x | x | x

Bioassay records deposited in PubChem by NMMLSC.
